Measured values: ChEMBL document CHEMBL2086357 (Eur J Med Chem, 2012)

Columns and labels:
LoVo = test: Antiproliferative activity against human LoVo cells after 96 hrs by MTT assay; type: functional
MCF7 = test: Antiproliferative activity against human MCF7 cells after 96 hrs by MTT assay; type: functional; conditions: MCF7, 96 h
[1] = target: Cyclin-dependent kinase 2/cyclin A (Homo sapiens) (UniProt P24941+P20248+P78396); test: Inhibition of recombinant CDK2/cyclin A expressed in Sf21 cells using histone H1 as substrate at 10 uM after 10 mins by scintillation counting in presence of [32P]ATP
Procedure, shortened: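 CDK2/cyclin A was combined on ice with histone H1 substrate in kit buffer, then inhibitor was added. Prediluted ³²P-ATP with MgCl2 and cold ATP was added, and tubes were shaken for 10 min at 30 °C. Aliquots were spotted on phosphocellulose paper, washed three times in 0.75% phosphoric acid, rinsed in acetone and counted by scintillation. Percent inhibition versus an untreated control is the mean of duplicate experiments.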

PC-3 = test: Antiproliferative activity against human PC3 cells after 96 hrs by MTT assay; type: functional; conditions: PC-3, 96 h
A549 = test: Antiproliferative activity against human A549 cells after 96 hrs by MTT assay; type: functional; conditions: A549, 96 h
[2] = Drug degradation in DMEM cell culture medium assessed as (E)-5-(Hydroxyimino)-10-methyl-2,3,4,5-tetrahydroazepino[3,4-b]indol-1(10H)-one at 10 to 100 nmol after 7 days by NMR analysis; type: physicochemical; conditions: 168 h
Procedure, shortened: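 Two solutions of the compound in cell culture medium (10 and 100) were held at 37 °C for seven days. They were then extracted with ethyl acetate, and breakdown was assessed by NMR.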

[3] = target: Cyclin-dependent kinase 2/cyclin E1 (Homo sapiens, UniProt P24941); test: Inhibition of CDK2/cyclin E; type: protein-complex assay
[4] = target: Cyclin-dependent kinase 2/cyclin A (Homo sapiens, UniProt P24941); test: Inhibition of CDK2/cyclin A; type: protein-complex assay
CCRF-CEM = test: Growth inhibition of human CCRF-CEM cells up to 48 hrs by trypan blue exclusion assay; type: functional
Jurkat = test: Inhibition of PMA- and PHA-stimulated IL2 production in human Jurkat T cells incubated for 30 mins prior to PMA- and PHA-stimulation by competitive enzyme immunoassay; type: functional, cell-based
[5] = Inhibition of starfish CDK1/cyclin B using histone H1 as substrate after 10 mins in presence of [gamma32P}ATP; set-up: species or system Asteroidea

SMILES	GI50 (LoVo) [µM]	GI50 (MCF7) [µM]	inhibition [1] [%]	GI50 (PC-3) [µM]	GI50 (A549) [µM]	further results
O=C1NCC/C(=N\O)c2c1[nH]c1ccc(Br)cc21	27.2	54.6	45	46.2	63.3	
Cn1c2c(c3ccccc31)/C(=N/OCc1ccccc1)CCNC2=O						Drug degradation [2]: 50%
Cn1c2c(c3ccccc31)/C(=N/OCC1CCCCC1)CCNC2=O	20.5	23.3	12	29.1	32.1	Drug degradation [2]: Not Active
O=C1NCC/C(=N\OCc2ccccc2)c2c1[nH]c1ccccc21	24.3	28.1	32	23.4	34.9	
O=C1CCNC(=O)c2[nH]ccc21 [ALDISIN]	> 100	> 100		> 100	> 100	
NC1=NC(=O)/C(=C2\CCNC(=O)c3[nH]c(Br)cc32)N1 [HYMENIALDISINE]						IC50 [3]: 0.04 µM; IC50 [4]: 0.07 µM
Cn1c2c(c3ccccc31)/C(=N/O)CCNC2=O	51.3	> 100		> 100	> 100	
O=C1NCC/C(=N\O)c2c1[nH]c1ccccc21	40.5	> 100		> 100	> 100	
Nc1nc(C2=C3C(=Nc4ccccc43)C(=O)NCC2)c(O)[nH]1						GI50 (CCRF-CEM): 1.7 µM; IC50 (Jurkat): 3.5 µM
O=C1Cc2c([nH]c3ccc(Br)cc23)-c2ccccc2N1 [KENPAULLONE]						IC50 [5]: 0.4 µM
O=C1NCCC(=O)c2c1[nH]c1ccccc21	36.9	> 100		> 100	97.7	
Cn1c(Br)c(Br)c2c1C(=O)NCC/C2=N\OCc1ccccc1			22			
O=C1NCC/C(=N\OCc2ccccc2)c2c1[nH]c(Br)c2Br			0			
Cn1c2c(c3ccccc31)C(=O)CCNC2=O	36.8	> 100		> 100	> 100	
Cn1c(Br)c(Br)c2c1C(=O)NCC/C2=N\OCC1CCCCC1			13			
